Assay results published in ChEMBL document CHEMBL4689842, “EUbOPEN Chemogenomics Library wave 1” (2021).
Where “and” joins values, the source holds several entries; their conditions need not be identical. Equal values may be shown once.

What was measured:
Type in all cases: toxicity, cell-based
U2OS = test: Incucyte cell viability with U2OS; conditions: human, 10 µM, compound concentration 10 uM; note: filed as whole numbers so only -1 and 0 and 1 occur
Fibroblast [1] = test: Incucyte cell viability with human fibroblast; conditions: 10 µM, compound concentration 10 uM; note: filed as whole numbers so only -1 and 0 and 1 occur
HEK-293T = test: Incucyte cell viability with HEK293T; conditions: human, 10 µM, compound concentration 10 uM; note: filed as whole numbers so only -1 and 0 and 1 occur
Fibroblast [2] = test: Multiplex assay against human fibroblast; conditions: 10 µM, compound concentration 10 uM
Outline: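 Values for tubulin, mitochondrial-mass and membrane-permeability phenotypes are per cents of cells with healthy nuclei. These cells were identified by CellPathfinder machine-learning gating of live cells that had been stained at seeding with Hoechst33342, BioTracker Green Microtubule Cytoskeleton Dye, MitoTracker Red and Annexin V Alexa Fluor 680 and imaged on a CQ1 microscope at 37°C and 5% CO2 after compound addition. The gating first set Hoechst high-intensity objects apart from normal cells, then split normal cells into healthy, pyknosed or fragmented nuclei, and pyknosed cells into mitotic or apoptotic.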

[3] = 0 h, replicate number 2, timepoint 0 hours
[4] = 6 h, replicate number 1, timepoint 6 hours
[5] = 6 h, replicate number 2, timepoint 6 hours
[6] = 12 h, replicate number 1, timepoint 12 hours
[7] = 18 h, replicate number 1, timepoint 18 hours
[8] = 24 h, replicate number 1, timepoint 24 hours
[9] = 0 h, replicate number 1, timepoint 0 hours
[10] = 12 h, replicate number 2, timepoint 12 hours
[11] = 18 h, replicate number 2, timepoint 18 hours

COc1cc(N2CCC(N3CCN(C)CC3)CC2)ccc1Nc1ncnc(Nc2ccccc2S(=O)(=O)C(C)C)n1 [ASP-3026]
Growth Rate (U2OS; [3]): 0
Growth Rate (U2OS; [4]): 0
Growth Rate (U2OS; [5]): 1
Growth Rate (U2OS; [6]): 0
Growth Rate (U2OS; [7]): 0
Growth Rate (U2OS; [8]): 0
Growth Rate (Fibroblast [1]; [3]): 0
Growth Rate (Fibroblast [1]; [4]): 0
Growth Rate (Fibroblast [1]; [6]): 0
Growth Rate (Fibroblast [1]; [7]): 0
Growth Rate (Fibroblast [1]; [8]): 0
Growth Rate (HEK-293T; [4]): 0
Growth Rate (HEK-293T; [6]): 0
Growth Rate (HEK-293T; [7]): 0
Growth Rate (HEK-293T; [8]): 0
Population Apoptotic (%) (Fibroblast [2]; 12 h, replicate 1): 72% and 66%
Population Fragmented Nuclei (%) (Fibroblast [2]; 12 h, replicate 1): 30% and 23%
Population Healthy Nuclei (%) (Fibroblast [2]; 12 h, replicate 1): 55% and 60%
Population Hoechst High Intensity Objects (%) (Fibroblast [2]; 12 h, replicate 1): 14% and 18%
Population Membrane Permeable-Phenotype (%) (Fibroblast [2]; 12 h, replicate 1): 11% and 9%
Population Mitochondria Different-Phenotype (%) (Fibroblast [2]; 12 h, replicate 1): 6% and 7%
Population Mitotic Cells (%) (Fibroblast [2]; 12 h, replicate 1): 27% and 33%
Population Normal (%) (Fibroblast [2]; 12 h, replicate 1): 85% and 81%
Population Pyknosed Nuclei (%) (Fibroblast [2]; 12 h, replicate 1): 13% and 16%
Total Cell Count (Fibroblast [2]; 12 h, replicate 1): 252 and 249
Population Apoptotic (%) (Fibroblast [2]; 12 h, replicate 2): 80% and 100%
Population Fragmented Nuclei (%) (Fibroblast [2]; 12 h, replicate 2): 66% and 72%
Population Healthy Nuclei (%) (Fibroblast [2]; 12 h, replicate 2): 24% and 21%
Population Hoechst High Intensity Objects (%) (Fibroblast [2]; 12 h, replicate 2): 38% and 53%
Population Membrane Permeable-Phenotype (%) (Fibroblast [2]; 12 h, replicate 2): 8% and 18%
Population Mitochondria Different-Phenotype (%) (Fibroblast [2]; 12 h, replicate 2): 16% and 0%
Population Mitotic Cells (%) (Fibroblast [2]; 12 h, replicate 2): 20% and 0%
Population Normal (%) (Fibroblast [2]; 12 h, replicate 2): 61% and 46%
Population Pyknosed Nuclei (%) (Fibroblast [2]; 12 h, replicate 2): 10% and 5%
Total Cell Count (Fibroblast [2]; 12 h, replicate 2): 81 and 110
Population Apoptotic (%) (Fibroblast [2]; 24 h, replicate 1): 79%
Population Fragmented Nuclei (%) (Fibroblast [2]; 24 h, replicate 1): 38% and 22%
Population Healthy Nuclei (%) (Fibroblast [2]; 24 h, replicate 1): 50% and 63%
Population Hoechst High Intensity Objects (%) (Fibroblast [2]; 24 h, replicate 1): 18% and 16%
Population Membrane Permeable-Phenotype (%) (Fibroblast [2]; 24 h, replicate 1): 15% and 7%
Population Mitochondria Different-Phenotype (%) (Fibroblast [2]; 24 h, replicate 1): 1% and 3%
Population Mitotic Cells (%) (Fibroblast [2]; 24 h, replicate 1): 20%
Population Normal (%) (Fibroblast [2]; 24 h, replicate 1): 81% and 83%
Population Pyknosed Nuclei (%) (Fibroblast [2]; 24 h, replicate 1): 11% and 14%
Total Cell Count (Fibroblast [2]; 24 h, replicate 1): 260 and 264
Population Apoptotic (%) (Fibroblast [2]; 24 h, replicate 2): 50% and 100%
Population Fragmented Nuclei (%) (Fibroblast [2]; 24 h, replicate 2): 76% and 67%
Population Healthy Nuclei (%) (Fibroblast [2]; 24 h, replicate 2): 18% and 28%
Population Hoechst High Intensity Objects (%) (Fibroblast [2]; 24 h, replicate 2): 45% and 53%
Population Membrane Permeable-Phenotype (%) (Fibroblast [2]; 24 h, replicate 2): 14% and 26%
Population Normal (%) (Fibroblast [2]; 24 h, replicate 2): 54% and 46%
Population Pyknosed Nuclei (%) (Fibroblast [2]; 24 h, replicate 2): 5% and 3%
Total Cell Count (Fibroblast [2]; 24 h, replicate 2): 70 and 112

CC1(C)CCC(C)(C)c2cc(NC(=O)c3ccc(C(=O)O)cc3)ccc21 [TAMIBAROTENE]
Growth Rate (U2OS; [9]): 0
Growth Rate (U2OS; [6]): 0
Growth Rate (U2OS; [10]): 1
Growth Rate (U2OS; [7]): 0
Growth Rate (U2OS; [11]): 1
Growth Rate (U2OS; [8]): 1
Growth Rate (Fibroblast [1]; [9]): 0
Growth Rate (Fibroblast [1]; [4]): 0
Growth Rate (Fibroblast [1]; [6]): 0
Growth Rate (Fibroblast [1]; [10]): 1
Growth Rate (Fibroblast [1]; [7]): 0
Growth Rate (Fibroblast [1]; [8]): 1
Growth Rate (HEK-293T; [9]): 0
Growth Rate (HEK-293T; [4]): 1
Growth Rate (HEK-293T; [6]): 1
Growth Rate (HEK-293T; [7]): 1
Growth Rate (HEK-293T; [8]): 1

CC[C@@H]1CN2C(=O)N(C)c3nc(-c4ccccc4)[nH]c3C2=N1.Cl
Growth Rate (U2OS; [3]): 0
Growth Rate (U2OS; [5]): 1
Growth Rate (U2OS; [10]): 0
Growth Rate (U2OS; [7]): 1
Growth Rate (U2OS; [8]): 1
Growth Rate (Fibroblast [1]; [9]): 0
Growth Rate (Fibroblast [1]; [6]): 1
Growth Rate (Fibroblast [1]; [10]): 0
Growth Rate (Fibroblast [1]; [7]): 1
Growth Rate (Fibroblast [1]; [8]): 1
Growth Rate (HEK-293T; [9]): 1
Growth Rate (HEK-293T; [3]): 0
Growth Rate (HEK-293T; [4]): 1
Growth Rate (HEK-293T; [6]): 1
Growth Rate (HEK-293T; [7]): 1
Growth Rate (HEK-293T; [8]): 1

O=C(NOCC1CC1)c1ccc(F)c(F)c1Nc1ccc(I)cc1Cl [CI-1040]
Growth Rate (U2OS; [9]): 0
Growth Rate (U2OS; [4]): 0
Growth Rate (U2OS; [6]): 0
Growth Rate (U2OS; [7]): 0
Growth Rate (U2OS; [8]): 0
Growth Rate (Fibroblast [1]; [9]): 0
Growth Rate (Fibroblast [1]; [5]): 1
Growth Rate (Fibroblast [1]; [6]): 1
Growth Rate (Fibroblast [1]; [7]): 1
Growth Rate (Fibroblast [1]; [8]): 1
Growth Rate (HEK-293T; [9]): 0
Growth Rate (HEK-293T; [3]): 1
Growth Rate (HEK-293T; [5]): 0
Growth Rate (HEK-293T; [6]): 0
Growth Rate (HEK-293T; [7]): 0
Growth Rate (HEK-293T; [8]): 0

Cc1ccc(-c2ccc3c(ccc4sc5c(c43)NC[C@@H](C)NC5=O)n2)cn1
Growth Rate (U2OS; [3]): 0
Growth Rate (U2OS; [6]): 1
Growth Rate (U2OS; [7]): 1
Growth Rate (U2OS; [8]): 1
Growth Rate (Fibroblast [1]; [9]): 0
Growth Rate (HEK-293T; [9]): 1
Growth Rate (HEK-293T; 24 h, replicate number 2, timepoint 24 hours): 1

Cc1cc([C@@H](C)Nc2cccc(-c3cc(C)c(C(=O)N[C@@H](C)C(=O)O)c(C)c3)c2)ccc1Cl
Growth Rate (U2OS; [9]): 0
Growth Rate (U2OS; [3]): 1
Growth Rate (U2OS; [5]): 0
Growth Rate (U2OS; [6]): 1
Growth Rate (U2OS; [7]): 0
Growth Rate (U2OS; [11]): 1
Growth Rate (U2OS; [8]): 1
Growth Rate (Fibroblast [1]; [9]): 0
Growth Rate (Fibroblast [1]; [4]): 1
Growth Rate (Fibroblast [1]; [5]): 0
Growth Rate (Fibroblast [1]; [6]): 1
Growth Rate (Fibroblast [1]; [10]): 0
Growth Rate (Fibroblast [1]; [7]): 1
Growth Rate (Fibroblast [1]; [8]): 0
Growth Rate (HEK-293T; [9]): 1
Growth Rate (HEK-293T; [3]): 0
Growth Rate (HEK-293T; [4]): 0
Growth Rate (HEK-293T; [6]): 0
Growth Rate (HEK-293T; [7]): 0
Growth Rate (HEK-293T; [8]): 0

O=C(c1ccc(C(=O)N2CCC(N3CCCC3)CC2)c(Nc2ccccc2)c1)N1CCC(N2CCCC2)CC1
Growth Rate (U2OS; [5]): 1
Growth Rate (U2OS; [6]): 1
Growth Rate (U2OS; [7]): 1
Growth Rate (U2OS; [8]): 1
Growth Rate (Fibroblast [1]; [9]): 0
Growth Rate (Fibroblast [1]; [4]): 1
Growth Rate (Fibroblast [1]; [6]): 1
Growth Rate (Fibroblast [1]; [7]): 1
Growth Rate (Fibroblast [1]; [8]): 1
Growth Rate (HEK-293T; [3]): 0
Growth Rate (HEK-293T; [8]): 1
